ChEMBL document CHEMBL4304782, “Antioxidant, Anti-inflammatory, and Neuroprotective Effects of Novel Vinyl Sulfonate Compounds as Nrf2 Activator” (ACS Med Chem Lett, 2019)

How the values were obtained:
[1] = target: T1, Nuclear factor erythroid 2-related factor 2 (Homo sapiens, UniProt Q16236); assay: Activation of ED-tagged Nrf2 in human U2OS cells co-expressing Keap1 assessed as induction of NRF2 translocation to nucleus after 6 hrs by beta-galactosidase based chemiluminescent assay; assay type: cell-based
T1 sequence (Q16236 whole entry): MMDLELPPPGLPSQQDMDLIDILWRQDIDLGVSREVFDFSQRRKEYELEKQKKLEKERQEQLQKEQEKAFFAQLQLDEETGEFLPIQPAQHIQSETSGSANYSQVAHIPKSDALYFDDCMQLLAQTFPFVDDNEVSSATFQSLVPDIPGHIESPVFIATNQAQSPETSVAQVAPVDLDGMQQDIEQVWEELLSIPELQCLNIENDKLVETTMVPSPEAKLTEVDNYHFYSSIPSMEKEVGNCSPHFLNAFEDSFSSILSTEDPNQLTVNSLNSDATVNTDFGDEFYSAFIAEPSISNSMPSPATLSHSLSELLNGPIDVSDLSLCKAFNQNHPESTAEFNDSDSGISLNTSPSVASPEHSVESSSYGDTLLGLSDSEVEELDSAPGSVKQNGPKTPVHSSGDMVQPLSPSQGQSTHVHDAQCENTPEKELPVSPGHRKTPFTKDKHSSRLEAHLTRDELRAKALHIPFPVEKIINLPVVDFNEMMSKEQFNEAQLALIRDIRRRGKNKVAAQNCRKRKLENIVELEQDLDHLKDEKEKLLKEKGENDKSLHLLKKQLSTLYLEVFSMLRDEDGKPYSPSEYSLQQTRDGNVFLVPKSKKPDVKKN

[2] = target: T2, Nuclear factor erythroid 2-related factor 2 (Mus musculus) (UniProt Q60795); assay: Activation of Nrf2 in mouse BV-2 cells assessed as upregulation of HO-1 mRNA expression at 1 to 10 uM incubated for 3 hrs by RT-qPCR analysis relative to control; assay type: cell-based
T2 sequence (whole entry): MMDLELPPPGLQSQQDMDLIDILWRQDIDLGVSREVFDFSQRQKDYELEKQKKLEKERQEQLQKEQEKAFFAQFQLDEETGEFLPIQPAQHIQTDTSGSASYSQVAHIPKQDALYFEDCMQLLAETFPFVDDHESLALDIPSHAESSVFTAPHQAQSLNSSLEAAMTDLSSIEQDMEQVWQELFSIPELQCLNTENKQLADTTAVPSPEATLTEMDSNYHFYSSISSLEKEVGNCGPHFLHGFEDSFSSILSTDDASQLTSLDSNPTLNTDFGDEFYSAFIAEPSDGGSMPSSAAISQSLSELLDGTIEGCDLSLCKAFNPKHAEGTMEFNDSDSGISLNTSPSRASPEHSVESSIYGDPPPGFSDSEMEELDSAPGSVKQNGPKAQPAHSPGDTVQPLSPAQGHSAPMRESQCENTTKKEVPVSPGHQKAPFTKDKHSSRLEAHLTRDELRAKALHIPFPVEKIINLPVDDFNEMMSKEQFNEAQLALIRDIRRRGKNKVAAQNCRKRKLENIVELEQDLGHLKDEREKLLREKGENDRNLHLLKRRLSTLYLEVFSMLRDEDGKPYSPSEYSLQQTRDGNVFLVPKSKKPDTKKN
Procedure, shortened: (§1)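 BV-2 cells exposed to a range of concentrations for 3 h; HO-1, GCLM and GCLC mRNA quantified by RT-qPCR, normalized to β-actin; at least duplicate cultures, fold of untreated control ± SEM; paired t test.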

[3] = target: T2, Nuclear factor erythroid 2-related factor 2 (Mus musculus); assay: Activation of Nrf2 in mouse BV-2 cells assessed as upregulation of GCLM mRNA expression at 1 to 10 uM incubated for 3 hrs by RT-qPCR analysis relative to control; assay type: cell-based; procedure, shortened: as §1
[4] = target: T2, Nuclear factor erythroid 2-related factor 2 (Mus musculus); assay: Activation of Nrf2 in mouse BV-2 cells assessed as upregulation of GCLC mRNA expression at 1 to 10 uM incubated for 3 hrs by RT-qPCR analysis relative to control; assay type: cell-based; procedure, shortened: as §1
[5] = target: T2, Nuclear factor erythroid 2-related factor 2 (Mus musculus); assay: Activation of Nrf2 in mouse BV-2 cells assessed as increase in HO-1 level at 0.3 to 10 uM incubated for 12 hrs by Western blot analysis relative to control; assay type: cell-based
Procedure, shortened: (§2)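 BV-2 cells treated for 12 h; HO-1, GCLM, GCLC protein by Western blot, normalized to β-actin; at least duplicate cultures, fold induction over untreated control ± SEM; paired t test.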

[6] = target: T2, Nuclear factor erythroid 2-related factor 2 (Mus musculus); assay: Activation of Nrf2 in mouse BV-2 cells assessed as increase in GCLM level at 0.3 to 10 uM incubated for 12 hrs by Western blot analysis relative to control; assay type: cell-based; procedure, shortened: as §2
[7] = Cytotoxicity against mouse BV2 cells assessed as cell viability at 1 uM incubated for 6 hrs by CCK-8 assay relative to control; assay type: cell-based, BV-2; conditions: read-out: Activity
Procedure, shortened: (§3)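 BV-2 cells exposed to compound for 6 h, then viability measured; percent survival reported.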

[8] = Cytotoxicity against mouse BV2 cells assessed as cell viability at 3 uM incubated for 6 hrs by CCK-8 assay relative to control; assay type: cell-based, BV-2; conditions: read-out: Activity; procedure, shortened: as §3
[9] = Cytotoxicity against mouse BV2 cells assessed as cell viability at 10 uM incubated for 6 hrs by CCK-8 assay relative to control; assay type: cell-based, BV-2; conditions: read-out: Activity; procedure, shortened: as §3
[10] = target: T2, Nuclear factor erythroid 2-related factor 2 (Mus musculus); assay: Activation of Nrf2 in mouse BV-2 cells assessed as increase in nuclear Nrf2 level by Western blot analysis; assay type: cell-based
Procedure, shortened: (§4)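 BV-2 microglia treated 0.3–10 μM; Nrf2 measured by Western blot in nuclear extracts and whole-cell lysates; at least duplicate cultures, averaged, expressed as fold of untreated control ± SEM; paired t test.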

[11] = target: T2, Nuclear factor erythroid 2-related factor 2 (Mus musculus); assay: Activation of Nrf2 in mouse BV-2 cells assessed as increase in nuclear Nrf2 level at 0.3 uM by Western blot analysis relative to control; assay type: cell-based; procedure, shortened: as §4
[12] = target: T2, Nuclear factor erythroid 2-related factor 2 (Mus musculus); assay: Activation of Nrf2 in mouse BV-2 cells assessed as increase in nuclear Nrf2 level at 10 uM by Western blot analysis relative to control; assay type: cell-based; procedure, shortened: as §4
[13] = target: T2, Nuclear factor erythroid 2-related factor 2 (Mus musculus); assay: Activation of Nrf2 in mouse BV-2 cells assessed as increase in total Nrf2 level by Western blot analysis; assay type: cell-based; procedure, shortened: as §4
[14] = target: T2, Nuclear factor erythroid 2-related factor 2 (Mus musculus); assay: Activation of Nrf2 in mouse BV-2 cells assessed as increase in total Nrf2 level at 0.3 uM by Western blot analysis relative to control; assay type: cell-based; procedure, shortened: as §4
[15] = target: T2, Nuclear factor erythroid 2-related factor 2 (Mus musculus); assay: Activation of Nrf2 in mouse BV-2 cells assessed as increase in total Nrf2 level at 10 uM by Western blot analysis relative to control; assay type: cell-based; procedure, shortened: as §4
SH-SY5Y = assay: Antioxidant activity in human SH-SY5Y cells assessed as increase in NQO1 level at 0.3 to 3 uM incubated for 6 to 24 hrs by Western blot analysis relative to control; assay type: functional
Procedure, shortened: (§5)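 SH-SY5Y neuroblastoma cells treated for 6 or 24 h, then harvested; NQO1, GCLM, GCLC protein by Western blot with β-actin loading control; at least duplicate cultures, averaged, fold of untreated control ± SEM; paired t test.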

[16] = target: T3, Nuclear factor erythroid 2-related factor 2 (Homo sapiens) (UniProt Q16236); assay: Activation of Nrf2 in human SH-SY5Y cells assessed as increase in GCLM level at 0.3 to 3 uM incubated for 6 to 24 hrs by Western blot analysis relative to control; assay type: cell-based; procedure, shortened: as §5
T3 sequence (whole entry): T1 sequence (Q16236 whole entry)

EC50 [1]: 76 nM | fold change (FC) [2]: 10.7 | fold change (FC) [3]: 5.3 | fold change (FC) [4]: 2.3 | fold change (FC) [5]: 10.3 | fold change (FC) [6]: 5.6 | Activity [10]: Dose-dependent effect | fold change (FC) [11]: 4 | fold change (FC) [12]: 17.6 | Activity [13]: Dose-dependent effect | fold change (FC) [14]: 3.3 | fold change (FC) [15]: 6.7 | fold change (FC) [16]: 2.9
SMILES: COc1ccccc1OS(=O)(=O)/C=C/c1ccccc1Cl
viability at 6 h, 1 µM [7]: 98% | viability at 6 h, 3 µM [8]: 97.6% | viability at 6 h, 10 µM [9]: 95.9% | fold change (FC) (SH-SY5Y): 4.7
